PvdQ inh: blocks Pseudomonas aeruginosa PvdQ acylase activity; purified PvdQ acylase, fluorescence plate reader; actives 0.063% (n = 340,000); inhibition, % at 10 µM; in the data active = inhibition above about 30%, passing the limit was not always enough; inconclusive = no clear call, values can overlap the other calls;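 also: 0% = vehicle neutral wells and 100% = reference inhibitor wells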
IMP-1 inh: inhibitors of Pseudomonas aeruginosa IMP-1 metallo-beta-lactamase; actives 0.45% (n = 290,000); purified IMP-1, nitrocefin hydrolysis, epi-absorbance fluorescence; inhibition, % at 5.6 µM;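 active = inhibition above the mean plus 3 SD of all compounds in the same screening run, cut at about 4.5% in these data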;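 also: 0% = IMP-1 with DMSO and 100% = DMSO wells lacking enzyme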
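System: Purified recombinant IMP-1 metallo-beta-lactamase enzyme | Measured by: Fluorescence quenching readout, ex 480/em 530 nm | Replication: Singlicate | Incubation: 15 min preincubation plus 25 min reaction at 25 °C | Evaluation: Percent inhibition from optical density relative to buffer-blank wells | Benchmarks: DMSO with and without IMP-1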
VIM-2 inhibitor: blocks Pseudomonas aeruginosa VIM-2 metallo-beta-lactamase; actives 0.89% (n = 290,000); AID 1527; inhibition, % at 5.6 µM; purified VIM-2, nitrocefin hydrolysis, epi-absorbance fluorescence;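 active = inhibition above the mean of all tested compounds plus 3 SD, cutoff set per screening run, cut at about 7.5% in these data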;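 also: red hydrolysis product quenches plate fluorescence so inhibitors raise well fluorescence; 0% = enzyme with DMSO and 100% = DMSO without enzyme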
RAD54 inh: inhibitors of human RAD54 branch migration. RAD54 Holliday junction branch migration, FAM/BHQ fluorescence. Q92698. inhibition, % at 10.4 µM. actives 0.14% (n = 360,000);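 active = mean normalized replicate activity at least 40 and at least half of replicates scoring 40 or more; inconclusive = only one of the two criteria met; inactive = mean below 40 and under half of replicates reaching 40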;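 also: 0% = median of neutral control wells and 100% = median of positive control wells; inhibitors cause a drop in the FAM fluorescence signal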
Target sequence (Q92698 whole entry, looked up): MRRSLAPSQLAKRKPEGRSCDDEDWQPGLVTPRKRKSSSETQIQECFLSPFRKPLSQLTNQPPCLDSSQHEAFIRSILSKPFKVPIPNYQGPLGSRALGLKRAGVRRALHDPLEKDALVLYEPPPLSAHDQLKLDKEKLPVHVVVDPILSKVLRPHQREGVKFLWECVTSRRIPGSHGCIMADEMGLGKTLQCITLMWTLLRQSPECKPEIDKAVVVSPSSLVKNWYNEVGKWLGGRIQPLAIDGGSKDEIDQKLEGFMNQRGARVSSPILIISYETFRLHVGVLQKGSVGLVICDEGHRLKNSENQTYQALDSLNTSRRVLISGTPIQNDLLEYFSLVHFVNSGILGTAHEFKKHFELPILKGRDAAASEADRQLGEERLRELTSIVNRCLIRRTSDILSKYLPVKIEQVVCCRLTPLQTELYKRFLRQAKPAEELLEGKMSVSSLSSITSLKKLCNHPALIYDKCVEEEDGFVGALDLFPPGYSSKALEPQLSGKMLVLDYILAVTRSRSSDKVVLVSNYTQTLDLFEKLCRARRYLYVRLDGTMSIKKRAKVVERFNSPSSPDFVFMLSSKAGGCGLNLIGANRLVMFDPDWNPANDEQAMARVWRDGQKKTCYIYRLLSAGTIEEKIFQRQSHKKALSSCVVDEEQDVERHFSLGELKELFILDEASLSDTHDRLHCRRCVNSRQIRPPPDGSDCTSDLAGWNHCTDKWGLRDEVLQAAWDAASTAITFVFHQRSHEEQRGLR
FID counter: counter-screen for HCV NS3 helicase inhibitors: DNA intercalator displacement. DNA fluorescent intercalator displacement, fluorescence. inhibition, % at 7.9 µM. actives 0.17% (n = 290,000); in the data active = inhibition above about 37%;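 also: 0% = vehicle and 100% = reference compound; higher means more ethidium bromide displaced from hairpin DNA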
Rad54 DNA ctr: binds DNA, flagging false Rad54 inhibitor hits; shares compounds with RAD54 inh; Acridine orange-DNA displacement, fluorescence polarization, 20 min; AC50, µM (highest dose often 35 µM), for the others: at the highest dose activity change, negative = DNA binding; actives 8% (n = 460); AID 651673;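 active = signal drop giving an AC50 within twice the top valid tested concentration of each sample, actives reach about 35 µM in these data; inactive = activity opposite to expected, plus the rest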;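 also: polarization loss reports compound binding to salmon sperm DNA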
Active calls of the source: *; ? = inconclusive; / = not tested or not shown. Only some compounds are listed: those with a hit (about 1% of all), similar ones and a draw of the others.

SMILES	PvdQ inh	IMP-1 inh	VIM-2 inhibitor	RAD54 inh	FID counter	Rad54 DNA ctr
COc1ccc(-c2csc(NC(=O)c3ccccc3S(C)(=O)=O)n2)cc1	1	-2	-3	/	-15	/
CO[C@H]1CN(C)C(=O)c2cc(NC(C)=O)ccc2OC[C@H](C)N(Cc2ccccn2)C[C@@H]1C	/	/	/	-9	/	/
CCCN(CCC)CCCNC(=O)c1cc2cc3ccc(OC)cc3nc2o1	-24	-4	5	?	37*	-18%
CCN(CC)c1ccc(Nc2nc(N3CCOCC3)c3ccccc3n2)cc1	-8	-8	1	16	7	/
Cc1c(Cc2ccccc2)c(=O)oc2c(C)c(OCC(=O)NCc3ccccn3)ccc12	8	-1	-2	1	-16	/
CN1CCN(c2nc(-c3cccs3)nc3ccccc23)CC1	-4	0	1	71*	19	-10%
CN1CCc2[nH]c3ccc(C(=O)NN)cc3c2C1	-7	-3	-5	67*	7	3%
CN1CCN(c2nc(-c3ccncc3)nc3ccccc23)CC1	3	-4	7	87*	24	-11%
Cc1noc(C)c1NC(=O)Nc1cccc2c1O[C@H](CN(C)C(=O)NC1CCCCC1)[C@H](C)CN([C@@H](C)CO)C2=O	/	/	/	-1	/	/
COc1ccc(CCNC(=O)c2cc3c(=O)n4ccccc4nc3n(CCN3CCOCC3)c2=N)cc1	-8	-2	3	22	-7	/
C[C@@H]1CN([C@@H](C)CO)C(=O)c2cccc(NC(=O)Nc3ccc4c(c3)OCO4)c2O[C@H]1CN(C)Cc1ccc(Oc2ccccc2)cc1	/	/	/	-15	/	/
CCN(CC)CCCNC(=O)c1cc2c(-c3ccc(Cl)cc3)nn(C)c2s1	9	-1	-1	?	35	6%
COc1ccc(CCNc2c3ccccc3nc3ccccc23)cc1OC	1	-2	3	100*	10	-12%
CC(=O)Nc1cc(-c2cccc(C(=O)NCCN(C)C)c2)cn2c(-c3ccccc3)cnc12	/	/	/	64*	/	4%
CCCN1C(=O)/C(=C/c2ccncc2)SC1=S	6	-2	-1	/	0	/
COCC(=O)N1C[C@H](C)[C@H](OC)CN(C)C(=O)c2cc(NC(=O)c3cnccn3)ccc2OC[C@H]1C	/	/	/	-3	/	/
OCCN1CCN(c2nc(-c3ccccc3O)nc3ccccc23)CC1	18	-2	11*	73*	26	5%
CC(C)NC(=O)N(C)C[C@H]1Oc2ncc(-c3ccccc3F)cc2C(=O)N([C@@H](C)CO)C[C@H]1C	/	/	/	-4	/	/
O=C(Nc1cccc(Cl)c1)c1cc(S(=O)(=O)N2CCOCC2)cs1	-12	-3	0	50*	-7	-12%
CO[C@@H]1CN(C)C(=O)c2ccc(NC(=O)c3cnccn3)cc2OC[C@@H](C)N(C(=O)C2CC2)C[C@@H]1C	/	/	/	3	/	/
Cc1c(-c2cc(Br)ccc2O)nc2cc3c(cc2c1C)OCO3	-6	-3	0	?	-6	-23%
CN1CCN(CC(=O)Nc2nc(-c3c[nH]c4ccccc34)cs2)CC1	-14	2	2	93*	18	-8%
COc1cccc(NC(=O)Nc2ccc3c(c2)C(=O)N(C)C[C@H](OC)[C@@H](C)CN(C)[C@@H](C)CO3)c1	/	/	/	2	/	/
CN1CCN(C(=O)[C@@H]2[C@@H](CO)[C@@H]3Cn4c(ccc(-c5cncnc5)c4=O)[C@@H]3N2CC2CC2)CC1	/	/	/	5	/	/
OCCN1CCN(c2ncnc3c2sc2nc(N4CCOCC4)c4c(c23)CCC4)CC1	-4	0	9.9*	53*	-1	-8%
SMILES	PvdQ inh	IMP-1 inh	VIM-2 inhibitor	RAD54 inh	FID counter	Rad54 DNA ctr
Cc1cc(=O)oc2cc(OCC(=O)Nc3ccc(CN4CCOCC4)cc3)ccc12	-15	-3	1	-2	2	/
Nc1c2ccccc2nc2ccccc12	-12	-2	3	121*	51*	26µM*
CC1CCCCN1CCCNC(=O)C1CCN(c2nnc(-n3cccc3)s2)CC1 (stereo not given)	-13	0	2	-1	0	/
CCCNC(=O)N1C[C@H](C)[C@H](OC)CN(C)C(=O)c2ccc(NC(=O)C3CCC3)cc2OC[C@@H]1C	/	/	/	-6	/	/
OCCN1CCN(c2ncnc3sc(-c4ccccc4)cc23)CC1	-8	-4	4	?	6	-21%
CN(C)C(CNC(=O)CCCN1C(=O)c2cccc3cccc(c23)C1=O)c1ccccc1 (stereo not given)	-18	-4	9.2*	57*	2	1%
Cc1ccnc(SCC(=O)Nc2sc3c(c2C#N)CCC(C(C)(C)C)C3)n1 (stereo not given)	-9	-4	-1	?	-1	-12%
CCN1CCN(CCCNC(=O)c2cc3cc4ccc(OC)cc4nc3o2)CC1	-16	-2	3	56*	33	-22%
CCN(CC)CCCNC(=O)c1ccc2c3n(nc2c1)-c1ccc(Cl)cc1CO3	-12	/	/	52*	/	-4%
Cc1noc(C)c1NC(=O)Nc1ccc2c(c1)C(=O)N([C@@H](C)CO)C[C@H](C)[C@@H](CN(C)S(C)(=O)=O)OCCCC[C@H](C)O2	/	/	/	13	/	/
Cc1nn(CCC(=O)NNC(=S)Nc2cccc(Cl)c2)c(C)c1[N+](=O)[O-]	-16	-5	7	8	4	/
COc1ccc(Cn2cc3c(-c4ccc(F)cc4)nnc-3c3cc(OC)c(OC)cc32)cc1	-2	-6	-6	64*	4	0%
Cc1cc(C)nc(SCC(=O)Nc2sc3c(c2C#N)CCC(C)C3)n1 (stereo not given)	2	-2	-3	-5	-14	/
Cc1c(N)c(C(C)(C)C)cc(C(C)(C)C)c1[N+](=O)[O-]	3	-5	-2	/	-1	/
NCc1csc(Nc2nncc3ccccc23)n1	/	/	/	75*	/	-8%
Cc1ccc(S(=O)(=O)NCCCNS(=O)(=O)c2ccccc2[N+](=O)[O-])cc1	-16	-3	-1	?	-7	-20%
CCCCN(CC)CCCNC(=S)Nc1ccc2nc(N3CCN(C)CC3)cc(C)c2c1	-13	-2	0	89*	32	13%
COc1cc2[nH]c3c(Cl)ncnc3c2cc1OC	-4	-2	-2	40	2	/
CC(=O)N(C)C[C@H]1OCc2ccccc2-c2ccccc2C(=O)N([C@@H](C)CO)C[C@@H]1C	/	/	/	-2	/	/
Cc1cccc(/N=C/c2sc3ccccc3c2O)n1	7	0	3	6	-2	/
Cc1ccc(C(=O)Cn2c(=N)n(N)c3ccccc32)cc1	-8	-2	0	3	9	/
CCN(CC)CCCN(C(=O)c1ccco1)c1nc(-c2ccc(Cl)cc2)cs1	-20	-2	1	59*	27	6%
CCc1ccc(/C=C2\Oc3c(ccc(O)c3CN3CCN(C)CC3)C2=O)cc1	-3	-2	2	/	6	/
COc1cccc(-c2cc(C(=O)O)no2)c1	-5	-4	-1	7	-4	/
COCC(=O)N(C)C[C@H]1Oc2ncc(-c3cccc(OC)c3)cc2C(=O)N([C@@H](C)CO)C[C@@H]1C	/	/	/	2	/	/
O=C(CC(C(=O)O)c1ccc(Cl)cc1Cl)c1ccc(Cl)cc1 (stereo not given)	-13	0	3	-4	-20	/

Source: PubChem BioAssay (several laboratories)
